Data as given in PubChem BioAssay.
Calls of active or inactive are those of the source.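 The calls were made as follows, unless noted: active = inhibition above 20% together with a positive visual image hit; inconclusive = visual image hit but inhibition not above 20%; inactive = no visual image hit.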

Experiments:
[1] = inhibitors of TNFa-induced NFkB p65 translocation, primary screen, imaging, HUVEC, MLSMR starter and 10KST1 sets (AID 438); conditions: HUVEC TNFa-induced p65 nuclear translocation; cell count: measured here: nuclei count (cytotoxicity indicator), at 2.08 µM; inhibition: at 2 µM, stronger effect = higher value, 0% TNFa-plus-vehicle, 100% no-TNFa wells;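 also: compound added about 3h40 before a 20 min TNFalpha stimulation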;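 as to inhibition: signal is the nuclear over cytoplasmic p65 intensity ratio per well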
[2] = inhibitors of mutant huntingtin aggregation, primary screen, imaging, exon1htt(103Q)mCFP cells, high-content imaging (AID 483;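 active = visual image review flags a hit and inhibition of aggregation exceeds 20%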;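 also: compound exposure lasted 3 days before fixation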;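 as to nuclei count: percent of the per-plate median nuclei count of sample wells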); conditions: exon1htt(103Q)mCFP cell line, aggregate imaging, at 2 µM; inhibition of aggregation: stronger effect = higher value; nuclei count: measured here: cell count, toxicity
[3] = inhibitors of E-selectin induction by TNFa, primary screen, imaging, HUVEC, immunofluorescence, MLSMR starter and 10KST1 sets (AID 487;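 active = visually confirmed hit in the image check and inhibition above 20%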;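 as to inhibition: signal is fraction of cell area covered by stained E-selectin grains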;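 as to nuclei count: 100% = median nuclei count of all wells on the same plate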); conditions: HUVEC TNFalpha-induced E-selectin immunofluorescence imaging, at 2 µM; inhibition: stronger effect = higher value; nuclei count: measured here: cell number, toxicity
[4] = biological target: Voltage-gated potassium channel subunit beta-2 (Rattus norvegicus) (UniProt P62483); experiment: KvBeta enzyme negative modulators, primary screen, biochemical, NADPH fluorescence (AID 622;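 active = fluorescence slope higher than the sample average by over 3 SD, cut at about -0.22 in these data, passing the limit was not always enough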;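 also: slope of raw intensity against log time taken from 70 to 1610 s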); conditions: recombinant KvBeta, 4-cyanobenzaldehyde reduction, at 10 µM, stronger effect = higher value
Voltage-gated potassium channel subunit beta-2 (Rattus norvegicus), sequence (P62483 whole entry, looked up): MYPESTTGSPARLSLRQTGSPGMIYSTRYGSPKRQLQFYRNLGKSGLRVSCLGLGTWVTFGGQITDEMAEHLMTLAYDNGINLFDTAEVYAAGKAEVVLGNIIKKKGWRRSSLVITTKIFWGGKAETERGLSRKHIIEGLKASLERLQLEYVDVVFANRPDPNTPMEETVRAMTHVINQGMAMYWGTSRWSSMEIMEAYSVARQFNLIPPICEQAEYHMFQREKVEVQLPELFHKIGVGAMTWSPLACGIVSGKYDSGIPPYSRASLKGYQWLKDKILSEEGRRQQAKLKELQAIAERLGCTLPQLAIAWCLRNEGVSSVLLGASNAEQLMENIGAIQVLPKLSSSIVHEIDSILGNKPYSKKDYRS

[5] = biological target: Voltage-gated potassium channel subunit beta-2 (Rattus norvegicus) (UniProt P62483); experiment: KvBeta positive modulators, primary screen, biochemical, NADPH fluorescence (AID 623;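 active = NADPH fluorescence slope more negative than the mean of all samples by about 3 SD, 99.7% confidence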;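 also: fluorescence intensity change per second fitted from 20 to 320 s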); conditions: Recombinant KvBeta, NADPH fluorescence decrease slope, 10 min; at 10 µM; stronger effect = lower value
[6] = biological target: Alpha-2C adrenergic receptor (Homo sapiens) (UniProt P18825); experiment: modulators of alpha2C/GIRK thallium flux, primary screen, cell-based, HEK293 alpha2C/GIRK1/2 (AID 624;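 active = fluorescence slope after compound addition differing from the mean of all screened samples at 99.7% confidence, in either direction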;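 also: slope of fluorescence ratio to pre-addition baseline per second over 15 to 24 s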); conditions: thallium flux BTC fluorescence, at 10 µM, actives lie on both sides
Alpha-2C adrenergic receptor (Homo sapiens), sequence (P18825 whole entry, looked up): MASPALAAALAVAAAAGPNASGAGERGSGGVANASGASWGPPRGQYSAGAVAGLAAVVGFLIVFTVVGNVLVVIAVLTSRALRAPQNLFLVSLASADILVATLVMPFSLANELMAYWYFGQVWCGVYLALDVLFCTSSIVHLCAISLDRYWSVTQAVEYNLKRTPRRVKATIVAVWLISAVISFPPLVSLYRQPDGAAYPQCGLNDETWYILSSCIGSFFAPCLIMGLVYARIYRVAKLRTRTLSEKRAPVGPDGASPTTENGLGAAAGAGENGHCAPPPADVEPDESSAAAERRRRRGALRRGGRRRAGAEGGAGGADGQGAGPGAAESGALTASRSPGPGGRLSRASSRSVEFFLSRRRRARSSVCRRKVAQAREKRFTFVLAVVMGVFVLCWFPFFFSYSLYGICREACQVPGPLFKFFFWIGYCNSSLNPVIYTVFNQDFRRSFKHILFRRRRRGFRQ

[7] = inhibitors of larval lipid processing in zebrafish, primary screen, whole organism, PED6 fluorescence, gall bladder and intestine (AID 686;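 active = a full or partial loss of lipid-probe fluorescence in the fish gall bladder, intestine or both, judged by eye; inactive = no fluorescence loss, or compound toxic to the fish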;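 also: larvae 5 to 7 days old with five fish per well; signal comes from phospholipase A2 cleavage of quenched PED6 carried via bile; overnight exposure to compound and PED6 before scoring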); conditions: Zebrafish larvae PED6 lipid processing, fluorescence scoring; screened at 20 µM (by protocol)
How it was run: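 system = live zebrafish larvae aged 5-7 days, whole organism | probe or stimulus = ingested quenched lipid PED6 at 100 nM | doses = 20 µM single dose | timing = overnight exposure | detection = fluorescence microscopy with visual scoring of gall bladder and intestine | read-out = visual per-well fluorescence inhibition score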

[8] = inhibitors of Sendai virus-induced IRF3 signaling, primary screen, TLR/RLR signaling modifier project, cell-based, Sendai virus stimulus, luciferase, 10K MLSCN set (AID 602276;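 active = inhibition at or above 50% at 10 µM; inactive = inhibition below 50%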;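 also: firefly luciferase from ISG56 promoter only with Renilla not read in this screen; 0% = Sendai virus plus DMSO and 100% = medium plus DMSO without virus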); conditions: HEK293 RL24 IRF3 luciferase reporter, at 10 µM, stronger effect = higher value
[9] = inhibitors of poly I:C-induced TLR3 signaling, primary screen, cell-based, poly I:C stimulus, luciferase, 10K MLSCN set (AID 602277;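 active = inhibition of the reporter signal at or above 50%; inactive = inhibition below 50%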); conditions: HEK293-TLR3 RL24 IRF3 luciferase reporter, at 10 µM, stronger effect = higher value

Structure (SMILES)	cell count [1]	inhibition [1]	inhibition of aggregation [2]	nuclei count [2] [%]	inhibition [3]	nuclei count [3] [%]	fluorescence slope [4]	NADPH fluorescence slope [5]	slope [6]	outcome [7]	inhibition [8]	inhibition [9]
CN(C)C(=O)COc1ccc2cc(-c3ccccc3)c(=O)oc2c1	300	-4% (inactive)	14.5% (inactive)	89.5	-75.1% (inactive)	146	-0.00785 (inactive)	0 (inactive)	0.0053 (inactive)	inactive	-24.2% (inactive)	98.1% (active)
Cc1oc2c(c1C(=O)NCc1ccccc1)CCCC2	437	1.3% (inactive)	-13.6% (inactive)	108	4.8% (inactive)	130	-0.464 (inactive)	-4.8e-05 (inactive)	0.00391 (inactive)	inactive	9.63% (inactive)	4.5% (inactive)
Cc1cc(C)cc(NC(=O)CN(C)S(=O)(=O)c2cnc[nH]2)c1	484	8.7% (inactive)	-24% (inactive)	110	0.4% (inactive)	100	-0.406 (inactive)	-3.6e-05 (inactive)	0.00489 (inactive)	inactive	1.14% (inactive)	2.32% (inactive)
COc1cc(-c2nc(S(=O)(=O)c3ccc(C)cc3)c(N(C)C)o2)cc(OC)c1OC	432	-6.3% (inactive)	-5.1% (inactive)	105	-57% (inactive)	108	-0.386 (inactive)	-9.2e-05 (inactive)	0.00686 (inactive)	inactive	-11.7% (inactive)	-7.3% (inactive)
Cc1nc2c(-c3ccccc3)c(C)[nH]n2c(=O)c1Cl	277	-8.3% (inactive)	2.3% (inactive)	109	-5.5% (inactive)	84.2	-0.485 (inactive)	3e-05 (inactive)	0.00434 (inactive)	inactive	-11.4% (inactive)	-22.1% (inactive)
COC(=O)c1[nH]c2ccc(C)cc2c1NC(=O)CN1CCC(C)CC1	340	-0.4% (inactive)	15.7% (inactive)	103	-18.4% (inactive)	120	-0.337 (inactive)	-5.5e-05 (inactive)	0.00492 (inactive)	inactive	4.88% (inactive)	2.95% (inactive)
O=C(Nc1ccc2oc(Cc3ccc(Cl)cc3)nc2c1)c1cccnc1	396	6.7% (inactive)	-0.8% (inactive)	93.5	-15% (inactive)	114	-0.364 (inactive)	-2.3e-06 (inactive)	0.00427 (inactive)	inactive	14.7% (inactive)	7.42% (inactive)
CC(=O)c1cccc(NC(=O)NCc2ccco2)c1	385	0.8% (inactive)	-4.5% (inactive)	74.6	-43.8% (inactive)	79.8	-0.386 (inactive)	6.8e-06 (inactive)	0.00558 (inactive)	inactive	-3.74% (inactive)	-37.3% (inactive)
CCn1c(SCC(N)=O)nnc1-c1ccc(S(=O)(=O)N2CCN(C)CC2)cc1	736	-10.2% (inactive)	-23.3% (inactive)	118	-11.3% (inactive)	129	-0.396 (inactive)	-1.7e-05 (inactive)	0.00446 (inactive)	inactive	-10.4% (inactive)	-10.4% (inactive)
C1CCN=C(Nc2nc3c(s2)CCCC3)CC1	432	7.3% (inactive)	-10.9% (inactive)	118	8.7% (inactive)	110	-0.413 (inactive)	-3.8e-05 (inactive)	0.00517 (inactive)	inactive	-23.9% (inactive)	-50% (inactive)
Cc1nnc(SCc2cccc(Oc3ccccc3)c2)n1N	701	-4.2% (inactive)	2.8% (inactive)	108	-59.1% (inactive)	105	-0.384 (inactive)	-3e-05 (inactive)	0.00543 (inactive)	inactive	-4.43% (inactive)	98.8% (active)
O=C(Nc1cccnc1)c1cc2c(ccc3ccccc32)o1	489	8.1% (inactive)	-7.4% (inactive)	104	-160% (inactive)	140	-0.355 (inactive)	-4.5e-05 (inactive)	0.00441 (inactive)	inactive	-38.2% (inactive)	-135% (inactive)
Cn1nc(C(C)(C)C)cc1C(=O)NCc1ccc(N2CCCC2=O)cc1	651	-10.6% (inactive)	-12.4% (inactive)	70.7	-11.3% (inactive)	107	-0.456 (inactive)	-9.7e-05 (inactive)	0.00425 (inactive)	inactive; toxic	9.24% (inactive)	-37.1% (inactive)
O=C(c1ccccc1)c1ccc(N2CCNCC2)cc1	395	4.3% (inactive)	-14.4% (inactive)	92.6	2.4% (inactive)	102	-0.518 (inactive)	5.3e-06 (inactive)	0.00569 (inactive)	inactive	-41.5% (inactive)	-73.5% (inactive)
O=C(O)CCC(=O)NC1CCCCC1NC(=O)CCC(=O)O (centres undefined)	488	4% (inactive)	-8.6% (inactive)	104	-189% (inactive)	129	-0.394 (inactive)	-6.2e-05 (inactive)	0.00623 (inactive)	inactive	5.12% (inactive)	3.98% (inactive)
O=C(CSc1nnc(Cc2ccccc2)n1-c1cccc(Cl)c1)N1CCOCC1	352	10.5% (inactive)	-18.8% (inactive)	85.8	-207% (inactive)	119	-0.4 (inactive)	-4.5e-05 (inactive)	0.00585 (inactive)	inactive	-1.07% (inactive)	9.14% (inactive)
Cc1cccc(NC(=O)CCCCCN2C(=O)c3ccccc3C2=O)n1	495	-4.8% (inactive)	-19.8% (inactive)	103	-68.6% (inactive)	167	-0.44 (inactive)	-6.5e-05 (inactive)	0.00404 (inactive)	inactive	15.6% (inactive)	15.2% (inactive)
O=C(CN1C(=O)c2ccccc2C1=O)Nc1ccc(S(=O)(=O)NCC2CCCO2)cc1 (centres undefined)	389	-6% (inactive)	-2.4% (inactive)	93.4	-52.4% (inactive)	107	-0.412 (inactive)	-2.5e-05 (inactive)	0.00503 (inactive)	inactive	-1.96% (inactive)	98.2% (active)
CC1CN(C(=O)CSc2ncnc3sccc23)CC(C)O1 (centres undefined)	356	-0.9% (inactive)	-13.4% (inactive)	98.3	-1.1% (inactive)	102	-0.469 (inactive)	-2.6e-05 (inactive)	0.0052 (inactive)	inactive	10.7% (inactive)	11% (inactive)
CC(C)(C)NC(=O)C(Cc1ccccc1)NS(=O)(=O)c1cccc2nsnc12 (centres undefined)	721	-19.8% (inactive)	-37.6% (inactive)	113	-49.9% (inactive)	112	-0.413 (inactive)	1.1e-05 (inactive)	0.00438 (inactive)	inactive	3.22% (inactive)	8.45% (inactive)
CC12CN3CCN(CC(C3)C1(O)CN1CCCCC1)C2 (centres undefined)	305	1.7% (inactive)	-16.8% (inactive)	111	-66.3% (inactive)	121	-0.347 (inactive)	-5.6e-05 (inactive)	0.00521 (inactive)	inactive	10.7% (inactive)	35.8% (inactive)
Cn1c(CSc2nc3ccccc3s2)nnc1SCC(=O)NCCN1CCOCC1	487	4.5% (inactive)	-3.4% (inactive)	94.1	-23% (inactive)	125	-0.409 (inactive)	-8.1e-06 (inactive)	0.00477 (inactive)	inactive	-5.77% (inactive)	13.9% (inactive)
CN(Cc1ccccc1)C(=O)c1cc(-c2ccc(Br)cc2)on1	318	2.4% (inactive)	14.9% (inactive)	107	19.7% (inactive)	110	-0.399 (inactive)	-3.6e-05 (inactive)	0.00441 (inactive)	inactive	-49.5% (inactive)	-116% (inactive)
Cn1c(=O)c2c(nc(NCCCO)n2Cc2cccc(Br)c2)n(C)c1=O	705	-1.8% (inactive)	1.7% (inactive)	108	25.3% (inactive)	92.8	-0.349 (inactive)	-4.6e-05 (inactive)	0.00493 (inactive)	inactive	14.9% (inactive)	14.1% (inactive)
CC1=C(C(=O)N2CCOCC2)C(c2ccccc2F)C2=C(CCCC2=O)N1 (centres undefined)	401	-0.8% (inactive)	-15% (inactive)	111	-24.5% (inactive)	121	-0.314 (inactive)	4.2e-06 (inactive)	0.00583 (inactive)	inactive	3.26% (inactive)	6.93% (inactive)
O=C(CSc1nnc(-c2ccco2)n1CC1CCCO1)N1CCCCC1 (centres undefined)	375	1.4% (inactive)	9.7% (inactive)	102	-41% (inactive)	107	-0.378 (inactive)	-6.2e-05 (inactive)	0.00431 (inactive)	inactive	13.1% (inactive)	11.6% (inactive)
COc1ccccc1NC(=O)N(Cc1ccco1)Cc1cc2cccc(C)c2[nH]c1=O	333	-9.3% (inactive)	18.6% (inactive)	105	30.7% (inactive)	89.2	-0.347 (inactive)	-5.6e-05 (inactive)	0.00419 (inactive)	inactive	8.12% (inactive)	-0.891% (inactive)
